Measured values as given in ChEMBL document CHEMBL4400530, “Synthesis and structure-activity relationship studies of water-soluble β-cyclodextrin-glycyrrhetinic acid conjugates as potential anti-influenza virus agents” (Eur J Med Chem, 2019).
The source made the active and inactive calls. No cut-off for these calls is given here.

Tests used:
Influenza A virus = test: Antiviral activity against Influenza A virus (A/WSN/33(H1N1)) infected in MDCK cells assessed as reduction in virus-induced cytopathic effect at 50 uM after 40 hrs by CellTiter-Glo assay; assay type: functional, organism-based; settings: A/WSN/1933(H1N1)
Outline: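 MDCK cells seeded, grown overnight, then infected with A/WSN/33 (H1N1) at MOI 0.1 in DMEM with 1% FBS, 2 μg/mL TPCK-treated trypsin and test compound (final DMSO 1%). Compounds screened at a single 50 μM concentration. Incubation 40 h, then viability read by CellTiter-Glo luminescence. Oseltamivir positive control, DMSO negative control. Virus stock titres determined in MDCK cells by Reed and Muench.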

MDCK = test: Cytotoxicity against MDCK cells assessed as effect on cell viability at 50 uM measured after 36 hrs by CellTiter-Glo assay; assay type: cell-based, Canis lupus familiaris; settings: dog
Outline: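 MDCK cells (1 × 10⁴ per well) left to adhere 24 h at 37 °C, 5% CO₂. Medium then replaced with fresh medium containing compound at 50 μM, in triplicate. Controls received medium with 1% DMSO. Plates incubated 36 h at 37 °C, 5% CO₂, then viability read by CellTiter-Glo luminescence.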

SMILES | Activity (Influenza A virus) | Activity (MDCK)
CC(=O)OC[C@H]1O[C@@H]2O[C@H]3[C@H](OC(C)=O)[C@@H](OC(C)=O)[C@@H](O[C@H]4[C@H](OC(C)=O)[C@@H](OC(C)=O)[C@@H](O[C@H]5[C@H](OC(C)=O)[C@@H](OC(C)=O)[C@@H](O[C@H]6[C@H](OC(C)=O)[C@@H](OC(C)=O)[C@@H](O[C@H]7[C@H](OC(C)=O)[C@@H](OC(C)=O)[C@@H](O[C@H]8[C@H](OC(C)=O)[C@@H](OC(C)=O)[C@@H](O[C@H]1[C@H](OC(C)=O)[C@H]2OC(C)=O)O[C@@H]8COC(C)=O)O[C@@H]7COC(C)=O)O[C@@H]6COC(C)=O)O[C@@H]5Cn1cc(COCCNC(=O)[C@@]2(C)CC[C@]5(C)CC[C@]6(C)C(=CC(=O)[C@@H]7[C@@]8(C)CC[C@H](O)C(C)(C)[C@@H]8CC[C@]76C)[C@@H]5C2)nn1)O[C@@H]4COC(C)=O)O[C@@H]3COC(C)=O | Active | Non-Toxic
CC(=O)OC[C@H]1O[C@@H]2O[C@H]3[C@H](OC(C)=O)[C@@H](OC(C)=O)[C@@H](O[C@H]4[C@H](OC(C)=O)[C@@H](OC(C)=O)[C@@H](O[C@H]5[C@H](OC(C)=O)[C@@H](OC(C)=O)[C@@H](O[C@H]6[C@H](OC(C)=O)[C@@H](OC(C)=O)[C@@H](O[C@H]7[C@H](OC(C)=O)[C@@H](OC(C)=O)[C@@H](O[C@H]8[C@H](OC(C)=O)[C@@H](OC(C)=O)[C@@H](O[C@H]1[C@H](OC(C)=O)[C@H]2OC(C)=O)O[C@@H]8COC(C)=O)O[C@@H]7COC(C)=O)O[C@@H]6COC(C)=O)O[C@@H]5Cn1cc(CNC(=O)[C@@]2(C)CC[C@]5(C)CC[C@]6(C)C(=CC(=O)[C@@H]7[C@@]8(C)CC[C@H](O)C(C)(C)[C@@H]8CC[C@]76C)[C@@H]5C2)nn1)O[C@@H]4COC(C)=O)O[C@@H]3COC(C)=O | Active | Non-Toxic
CC1(C)[C@@H](O)CC[C@]2(C)[C@H]3C(=O)C=C4[C@@H]5C[C@@](C)(C(=O)NCCOCc6cn(C[C@H]7O[C@@H]8O[C@H]9[C@H](O)[C@@H](O)[C@@H](O[C@H]%10[C@H](O)[C@@H](O)[C@@H](O[C@H]%11[C@H](O)[C@@H](O)[C@@H](O[C@H]%12[C@H](O)[C@@H](O)[C@@H](O[C@H]%13[C@H](O)[C@@H](O)[C@@H](O[C@H]%14[C@H](O)[C@@H](O)[C@@H](O[C@H]7[C@H](O)[C@H]8O)O[C@@H]%14CO)O[C@@H]%13CO)O[C@@H]%12CO)O[C@@H]%11CO)O[C@@H]%10CO)O[C@@H]9CO)nn6)CC[C@]5(C)CC[C@@]4(C)[C@]3(C)CC[C@@H]12 | Active | Non-Toxic
CC(=O)OC[C@H]1O[C@@H]2O[C@H]3[C@H](O)[C@@H](O)[C@@H](O[C@H]4[C@H](O)[C@@H](O)[C@@H](O[C@H]5[C@H](O)[C@@H](O)[C@@H](O[C@H]6[C@H](O)[C@@H](O)[C@@H](O[C@H]7[C@H](O)[C@@H](O)[C@@H](O[C@H]8[C@H](O)[C@@H](O)[C@@H](O[C@H]1[C@H](O)[C@H]2O)O[C@@H]8CO)O[C@@H]7CO)O[C@@H]6CO)O[C@@H]5CO)O[C@@H]4Cn1cc(COCCOCCNC(=O)[C@@]2(C)CC[C@]4(C)CC[C@]5(C)C(=CC(=O)[C@@H]6[C@@]7(C)CC[C@H](O)C(C)(C)[C@@H]7CC[C@]65C)[C@@H]4C2)nn1)O[C@@H]3COC(C)=O | Active | Non-Toxic
COC[C@H]1O[C@@H]2O[C@H]3[C@H](OC)[C@@H](OC)[C@@H](O[C@H]4[C@H](OC)[C@@H](OC)[C@@H](O[C@H]5[C@H](OC)[C@@H](OC)[C@@H](O[C@H]6[C@H](OC)[C@@H](OC)[C@@H](O[C@H]7[C@H](OC)[C@@H](OC)[C@@H](O[C@H]8[C@H](OC)[C@@H](OC)[C@@H](O[C@H]1[C@H](OC)[C@H]2OC)O[C@@H]8COC)O[C@@H]7COC)O[C@@H]6COC)O[C@@H]5Cn1cc(CNC(=O)[C@@]2(C)CC[C@]5(C)CC[C@]6(C)C(=CC(=O)[C@@H]7[C@@]8(C)CC[C@H](O)C(C)(C)[C@@H]8CC[C@]76C)[C@@H]5C2)nn1)O[C@@H]4COC)O[C@@H]3COC |  | Toxic
CC1(C)[C@@H](OCc2cn(C[C@H]3O[C@@H]4O[C@H]5[C@H](O)[C@@H](O)[C@@H](O[C@H]6[C@H](O)[C@@H](O)[C@@H](O[C@H]7[C@H](O)[C@@H](O)[C@@H](O[C@H]8[C@H](O)[C@@H](O)[C@@H](O[C@H]9[C@H](O)[C@@H](O)[C@@H](O[C@H]%10[C@H](O)[C@@H](O)[C@@H](O[C@H]3[C@H](O)[C@H]4O)O[C@@H]%10CO)O[C@@H]9CO)O[C@@H]8CO)O[C@@H]7CO)O[C@@H]6CO)O[C@@H]5CO)nn2)CC[C@]2(C)[C@H]3C(=O)C=C4[C@@H]5C[C@@](C)(C(=O)O)CC[C@]5(C)CC[C@@]4(C)[C@]3(C)CC[C@@H]12 | Active | Non-Toxic
CC1(C)[C@@H](O)CC[C@]2(C)[C@H]3C(=O)C=C4[C@@H]5C[C@@](C)(C(=O)Nc6ccc(-c7cn(C[C@H]8O[C@@H]9O[C@H]%10[C@H](O)[C@@H](O)[C@@H](O[C@H]%11[C@H](O)[C@@H](O)[C@@H](O[C@H]%12[C@H](O)[C@@H](O)[C@@H](O[C@H]%13[C@H](O)[C@@H](O)[C@@H](O[C@H]%14[C@H](O)[C@@H](O)[C@@H](O[C@H]%15[C@H](O)[C@@H](O)[C@@H](O[C@H]8[C@H](O)[C@H]9O)O[C@@H]%15CO)O[C@@H]%14CO)O[C@@H]%13CO)O[C@@H]%12CO)O[C@@H]%11CO)O[C@@H]%10CO)nn7)cc6)CC[C@]5(C)CC[C@@]4(C)[C@]3(C)CC[C@@H]12 |  | Non-Toxic
CC(=O)OC[C@H]1O[C@@H]2O[C@H]3[C@H](OC(C)=O)[C@@H](OC(C)=O)[C@@H](O[C@H]4[C@H](OC(C)=O)[C@@H](OC(C)=O)[C@@H](O[C@H]5[C@H](OC(C)=O)[C@@H](OC(C)=O)[C@@H](O[C@H]6[C@H](OC(C)=O)[C@@H](OC(C)=O)[C@@H](O[C@H]7[C@H](OC(C)=O)[C@@H](OC(C)=O)[C@@H](O[C@H]8[C@H](OC(C)=O)[C@@H](OC(C)=O)[C@@H](O[C@H]1[C@H](OC(C)=O)[C@H]2OC(C)=O)O[C@@H]8COC(C)=O)O[C@@H]7COC(C)=O)O[C@@H]6COC(C)=O)O[C@@H]5Cn1cc(COCCOCCOCCOCCOCCOCCNC(=O)[C@@]2(C)CC[C@]5(C)CC[C@]6(C)C(=CC(=O)[C@@H]7[C@@]8(C)CC[C@H](O)C(C)(C)[C@@H]8CC[C@]76C)[C@@H]5C2)nn1)O[C@@H]4COC(C)=O)O[C@@H]3COC(C)=O | Active | Non-Toxic
CC(=O)OC[C@H]1O[C@@H]2O[C@H]3[C@H](OC(C)=O)[C@@H](OC(C)=O)[C@@H](O[C@H]4[C@H](OC(C)=O)[C@@H](OC(C)=O)[C@@H](O[C@H]5[C@H](OC(C)=O)[C@@H](OC(C)=O)[C@@H](O[C@H]6[C@H](OC(C)=O)[C@@H](OC(C)=O)[C@@H](O[C@H]7[C@H](OC(C)=O)[C@@H](OC(C)=O)[C@@H](O[C@H]8[C@H](OC(C)=O)[C@@H](OC(C)=O)[C@@H](O[C@H]1[C@H](OC(C)=O)[C@H]2OC(C)=O)O[C@@H]8COC(C)=O)O[C@@H]7COC(C)=O)O[C@@H]6COC(C)=O)O[C@@H]5Cn1cc(-c2ccc(NC(=O)[C@@]5(C)CC[C@]6(C)CC[C@]7(C)C(=CC(=O)[C@@H]8[C@@]9(C)CC[C@H](O)C(C)(C)[C@@H]9CC[C@]87C)[C@@H]6C5)cc2)nn1)O[C@@H]4COC(C)=O)O[C@@H]3COC(C)=O |  | Non-Toxic
CC(=O)OC[C@H]1O[C@@H]2O[C@H]3[C@H](OC(C)=O)[C@@H](OC(C)=O)[C@@H](O[C@H]4[C@H](OC(C)=O)[C@@H](OC(C)=O)[C@@H](O[C@H]5[C@H](OC(C)=O)[C@@H](OC(C)=O)[C@@H](O[C@H]6[C@H](OC(C)=O)[C@@H](OC(C)=O)[C@@H](O[C@H]7[C@H](OC(C)=O)[C@@H](OC(C)=O)[C@@H](O[C@H]8[C@H](OC(C)=O)[C@@H](OC(C)=O)[C@@H](O[C@H]1[C@H](OC(C)=O)[C@H]2OC(C)=O)O[C@@H]8COC(C)=O)O[C@@H]7COC(C)=O)O[C@@H]6COC(C)=O)O[C@@H]5Cn1cc(CO[C@H]2CC[C@]5(C)[C@H]6C(=O)C=C7[C@@H]8C[C@@](C)(C(=O)OCc9ccccc9)CC[C@]8(C)CC[C@@]7(C)[C@]6(C)CC[C@H]5C2(C)C)nn1)O[C@@H]4COC(C)=O)O[C@@H]3COC(C)=O |  | Non-Toxic
CC(=O)OC[C@H]1O[C@@H]2O[C@H]3[C@H](OC(C)=O)[C@@H](OC(C)=O)[C@@H](O[C@H]4[C@H](OC(C)=O)[C@@H](OC(C)=O)[C@@H](O[C@H]5[C@H](OC(C)=O)[C@@H](OC(C)=O)[C@@H](O[C@H]6[C@H](OC(C)=O)[C@@H](OC(C)=O)[C@@H](O[C@H]7[C@H](OC(C)=O)[C@@H](OC(C)=O)[C@@H](O[C@H]8[C@H](OC(C)=O)[C@@H](OC(C)=O)[C@@H](O[C@H]1[C@H](OC(C)=O)[C@H]2OC(C)=O)O[C@@H]8COC(C)=O)O[C@@H]7COC(C)=O)O[C@@H]6COC(C)=O)O[C@@H]5Cn1cc(CO[C@H]2CC[C@]5(C)[C@H]6C(=O)C=C7[C@@H]8C[C@@](C)(C(=O)O)CC[C@]8(C)CC[C@@]7(C)[C@]6(C)CC[C@H]5C2(C)C)nn1)O[C@@H]4COC(C)=O)O[C@@H]3COC(C)=O |  | Non-Toxic
